Compound activity as filed in PubChem.
F508del corr: correctors of CFTR F508del function in bronchial epithelial cells. CFBE cells, YFP halide quenching; stimulated with forskolin plus potentiator P3; % fluorescence drop versus neutral controls. activity (quench increase), % at 7.58 µM. hit rate 0.36% among 350,000;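 active = mean added fluorescence quench of at least 8% versus neutral control, with both replicates also reaching 8%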;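 also: cells transiently co-express mutant CFTR-F508del with the halide-sensitive YFP; corrector assay measuring rescue of mutant channel to the surface after 24 h compound exposure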
dFosB act: activators of mouse delta FosB homodimer | activation, % at 25 µM | purified delta FosB, TAMRA-CDK5 oligo fluorescence polarization; percent of positive-control signal above neutral wells | P13346 | hit rate 0.99% among 340,000;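 active = mean activation above about 17%, with every replicate also reaching it, limit read from the data, passing the limit was not always enough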
Target sequence (P13346 whole entry, looked up): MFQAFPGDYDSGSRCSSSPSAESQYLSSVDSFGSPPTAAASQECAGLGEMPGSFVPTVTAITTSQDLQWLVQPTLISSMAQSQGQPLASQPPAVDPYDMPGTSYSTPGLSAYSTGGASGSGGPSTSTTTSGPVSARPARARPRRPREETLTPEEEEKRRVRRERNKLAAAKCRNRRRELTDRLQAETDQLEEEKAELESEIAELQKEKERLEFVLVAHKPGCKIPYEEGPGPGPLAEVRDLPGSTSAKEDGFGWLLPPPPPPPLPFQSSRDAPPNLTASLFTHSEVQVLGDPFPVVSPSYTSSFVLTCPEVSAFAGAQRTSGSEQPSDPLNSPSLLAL
S100A4 inh HTS: S100A4-myosin IIA interaction inhibition. P26447. S100A4/TAMRA-MyoIIA peptide fluorescence polarization. inhibition, % at 10.7 µM. hit rate 0.14% among 360,000. AID 652163;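 active = mean inhibition of at least 70% across replicates, with every replicate also reaching that level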
Target sequence (P26447 whole entry, looked up): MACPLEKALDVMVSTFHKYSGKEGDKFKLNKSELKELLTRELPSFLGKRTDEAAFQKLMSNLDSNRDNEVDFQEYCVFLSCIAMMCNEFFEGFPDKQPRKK
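Test system: S100A4 monomer protein. Medium: HEPES buffer with Ca2+, pH 7.2. Reagent: fluorescent myosin IIA peptide, 5 nM. Compound dosing: single-point compound testing. Timing: 5 min between mix addition and reading. Benchmarks: DMSO neutral and TFP positive wells.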
FGF22 binding: binders of recombinant human FGF22 by thermal shift; SYPRO orange fluorescence; percent of sucrose octasulfate shift, DMSO zero; activity (Tm shift, normalised), % at 9.99 µM; hit rate 1.5% among 340,000;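 active = mean Tm shift, scaled 0 neutral to 100 positive control, at about 1.3% or above, every replicate too, limit read from the data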
Target sequence (Q9HCT0 whole entry, looked up): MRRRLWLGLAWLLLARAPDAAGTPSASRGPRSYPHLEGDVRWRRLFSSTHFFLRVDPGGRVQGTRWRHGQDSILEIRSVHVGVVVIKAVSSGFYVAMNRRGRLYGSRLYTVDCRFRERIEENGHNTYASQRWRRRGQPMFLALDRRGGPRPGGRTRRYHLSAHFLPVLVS
Of the large screens only hits and unclear results are named; the others gave an inactive call; ! = not active in a repeat. Shown are actives, neighbours in structure and some others; about 2.2% of the full set was active somewhere.

Cc1ccc(C(=O)N2CCN(S(C)(=O)=O)C2)cc1	none (no result: F508del corr, S100A4 inh HTS, FGF22 binding)
O=S(=O)(Cc1ccccc1)N1CCCCN2[C@H](C1)[C@@H](c1ccc(C#Cc3ccccc3)cc1)[C@@H]2CO	F508del corr 8.0 (no result: dFosB act)
Cc1ccc(NC(=O)CN2C(=O)S/C(=C/c3ccc(-c4cccc(C(=O)O)c4)o3)C2=O)cc1	FGF22 binding 43
c1cc2c3c(cccc3c1)NC1(CCCCCC1)N2	dFosB act 23 (no result: F508del corr, S100A4 inh HTS, FGF22 binding)
Cc1nc2nc(SCC(=O)O)nn2c(C)c1Cc1c(F)cccc1Cl	none
C[C@@H]1CCCCO[C@H](CN(C)CC2CCCCC2)[C@H](C)CN([C@H](C)CO)C(=O)c2cc(NC(=O)Nc3ccccc3)ccc2O1	none (no result: dFosB act)
COc1ccccc1-c1cnc2c(c1)C(=O)N([C@H](C)CO)C[C@@H](C)[C@H](CN(C)C(=O)c1cccnc1)O2	none (no result: dFosB act, S100A4 inh HTS, FGF22 binding)
O=C(C[C@H]1CC[C@H]2[C@@H](COC[C@H](O)CN2C(=O)Nc2ccc(F)cc2)O1)NCCc1ccncc1	none (no result: dFosB act)
COc1ccc(Nc2nc(N3CCCC3)c3ccccc3n2)cc1	dFosB act 59 (no result: F508del corr, S100A4 inh HTS, FGF22 binding)
O=C(C[C@@H]1CC[C@@H]2[C@H](COC[C@@H](O)CN2Cc2cccc(C(F)(F)F)c2)O1)NCc1ccncc1	none (no result: dFosB act)
Cc1ccc2nc(-c3ccc4c(c3)OCCO4)cn2c1	F508del corr 12
C[C@@H]1CN([C@@H](C)CO)C(=O)CCCn2nncc2CO[C@H]1CN(C)S(=O)(=O)c1ccc2ccccc2c1	none (no result: dFosB act)
Cc1ccc([N+](=O)[O-])cc1S(=O)(=O)n1ccnc1C	FGF22 binding 43
CN(C)CCn1c2ccccc2c2nc3ccc([N+](=O)[O-])cc3cc21	F508del corr 13.5 (no result: dFosB act)
CCC(=O)N1C[C@H]2[C@@H](c3ccccc31)[C@@H](CO)N2Cc1cc(F)ccc1F	none (no result: dFosB act)
CCOc1cc(-c2cc(-c3ccc(N)cc3)nc(N)c2C#N)ccc1O	none (no result: F508del corr, S100A4 inh HTS, FGF22 binding)
O=C(CSc1nc(-c2ccccc2)nc2ccc(F)cc12)Nc1cccc(C(=O)O)c1	none
CCN1/C(=C/C=C/c2oc3ccc(-c4ccccc4)cc3[n+]2CC)Oc2ccc(-c3ccccc3)cc21	S100A4 inh HTS active
O=C(CNC(=O)c1ccccc1F)NCCOc1ccccc1Cl	FGF22 binding 43
COc1ccc(S(=O)(=O)N(C)C[C@H]2Oc3c(NC(=O)c4cc(C)nn4C)cccc3C(=O)N([C@@H](C)CO)C[C@@H]2C)cc1	none (no result: dFosB act)
O=C(CCN1CCCCC1)NNC(=S)NC(=O)c1ccc(Br)cc1	FGF22 binding 43
C[C@H]1CN([C@@H](C)CO)C(=O)c2cc(C#CCc3ccccc3)cnc2O[C@H]1CN(C)CC1CC1	none (no result: dFosB act, S100A4 inh HTS, FGF22 binding)
COc1cc(/C=C/C(=O)O)ccc1OCc1ccc([N+](=O)[O-])cc1	FGF22 binding 43
COc1cccc(CN(C)C[C@@H]2OCc3ccccc3-c3c(n(C)c4ccccc34)C(=O)N([C@@H](C)CO)C[C@@H]2C)c1	none (no result: dFosB act)
COc1ccccc1N1CCN(C(=O)CN2C(=O)c3cccc4cccc(c34)C2=O)CC1	none
CCOc1ccc(C2C([N+](=O)[O-])=C(C)N(C)C(=O)N2C)cc1OC (configuration not stated)	FGF22 binding 43
O=C(CCCN1C(=O)/C(=C/c2cccs2)SC1=S)Nc1cccc(O)c1	none
Cc1ccccc1-c1ccccc1[C@H]1[C@@H](C#N)N(C(=O)c2ccccc2)[C@H]1CO	none (no result: dFosB act)
CC(C)(O)c1ccc2c(c1)CCC1C(C)(C(=O)O)CCCC21C (configuration not stated)	none
CCSc1nnc(NC(=O)c2ccc3c(c2)OCO3)s1	none (no result: F508del corr, S100A4 inh HTS, FGF22 binding)
O=C1CN(Cc2ccc(F)cc2)C[C@@H]2[C@@H](c3ccc(-c4ccccc4F)cc3)[C@H](CO)N12	S100A4 inh HTS 112 (no result: dFosB act, FGF22 binding)
O=C(C[C@@H]1C[C@H]2c3cc(NC(=O)CC4CC4)ccc3O[C@H]2[C@H](CO)O1)NCc1cccc(F)c1	F508del corr 9.0 (no result: dFosB act)
CCOC(=O)C1=C(C)N(C)C(=O)NC1c1cc2c(cc1[N+](=O)[O-])OCO2 (configuration not stated)	FGF22 binding 43.6
C[C@@H]1CCCCO[C@@H](CN(C)C(=O)Cc2ccccc2)[C@H](C)CN([C@H](C)CO)C(=O)c2cc(NC(=O)Nc3ccccc3)ccc2O1	none (no result: dFosB act)
CC(C)NC(=O)N(C)C[C@@H]1Oc2c(NC(=O)CCCCCC(=O)Nc3ccccc3N)cccc2C(=O)N([C@@H](C)CO)C[C@H]1C	none (no result: dFosB act)
COC(=O)c1c(CC[C@@H](CO)NC(=O)N[C@H](Cn2cc(-c3cncn3C)nn2)C(C)C)oc(C(C)=O)c1C(=O)OC	FGF22 binding 1.6 (no result: dFosB act)
COCC#Cc1cnc2c(c1)C(=O)N([C@H](C)CO)C[C@H](C)[C@H](CN(C)C(=O)C1CCC1)O2	S100A4 inh HTS 133.2 (no result: dFosB act)
CC(CCCC(C)(C)O)NC(=O)c1ccc(OC2CCN(C(=O)C3CC3)CC2)cc1 (configuration not stated)	FGF22 binding 43
Cc1cc(NC(=O)c2cc(-c3ccccn3)nc3ccccc23)no1	none (no result: F508del corr, S100A4 inh HTS, FGF22 binding)
c1cncc(Nc2c3ccccc3nc3ccccc23)c1	dFosB act 30.1
C[C@@H]1CCCCO[C@H](CN(C)C(=O)c2ccccc2)[C@H](C)CN([C@@H](C)CO)C(=O)c2cc(NC(=O)c3ccccc3)ccc2O1	none (no result: dFosB act, FGF22 binding)
C[C@@H]1CN([C@@H](C)CO)C(=O)c2cc(NC(=O)Nc3ccc(C(F)(F)F)cc3)ccc2O[C@@H]1CN(C)Cc1ccccc1	none (no result: dFosB act)
Cc1ccc2[nH]c(C(=O)NN=C3CCCCC3)c(-c3ccccc3)c2c1	FGF22 binding 43
O=C(Nc1ccc(Cl)c(Cl)c1)N[C@@H]1CC[C@H](CCn2cc(C3CCCC3)nn2)O[C@@H]1CO	none (no result: dFosB act, FGF22 binding)
Cc1c(C(=O)N2CCN(c3ccccn3)CC2)cccc1[N+](=O)[O-]	none
COc1ccc(Nc2c3ccccc3nc3ccccc23)cc1	dFosB act 60
CCCC#Cc1cnc2c(c1)C(=O)N([C@@H](C)CO)C[C@@H](C)[C@@H](CN(C)C(=O)C1CCC1)O2	none (no result: dFosB act)
CCCNC(=O)N1CCC2(CC1)CN(C(C)=O)[C@H](CO)c1[nH]c3cc(OC)ccc3c12	none (no result: dFosB act)
COc1ccc(C(=O)N2CCCC(CCC(=O)NCc3ccc(F)c(F)c3)C2)cc1F (configuration not stated)	none
CN1CCN(C2=CC3=CC(=C(C#N)C#N)CCC3CC2)CC1 (configuration not stated)	none (no result: F508del corr, S100A4 inh HTS, FGF22 binding)
CCC(=O)N1C[C@@H](C)[C@H](OC)CN(C)C(=O)c2cc(NC(=O)Nc3ccccc3)ccc2OC[C@H]1C	none (no result: dFosB act)
C[C@H](NC(=O)C[C@@H]1C[C@H]2c3cc(NC(=O)CN(C)C)ccc3O[C@H]2[C@@H](CO)O1)c1ccccc1	none (no result: dFosB act)
COc1ccccc1C1=NC(c2ccc(C)cc2)N=C1C (configuration not stated)	FGF22 binding 44
C[C@@H]1CN([C@@H](C)CO)C(=O)Cc2cc(NC(=O)Nc3ccccc3)ccc2O[C@H]1CN(C)S(C)(=O)=O	none (no result: dFosB act)
CC1(C)OC(=O)C=C[C@]2(C)[C@H]3CC[C@@]4(C)[C@H](c5ccoc5)OC(=O)[C@H]5O[C@]54[C@]3(C)C(=O)C[C@@H]12	FGF22 binding 16.6
COc1ccc(NC(=S)NC(=O)c2ccccc2Cl)cc1	FGF22 binding 43
O=C(/C=C/c1ccccc1[N+](=O)[O-])N1CCCCC1	FGF22 binding 43.1
